According to ChEMBL document CHEMBL1155568, “Biological characterization of fusapyrone and deoxyfusapyrone, two bioactive secondary metabolites of Fusarium semitectum” (J Nat Prod, 2000):
Calls of active or inactive are those of the source. The calls are words filed in the database; no cut-off is given here.

Columns and labels:
[1] = tested on: Solanum lycopersicum; experiment: Phytotoxicity in tomato leaf assessed as chlorosis in the leaf at 10^-4 M by tomato cutting assay; format: organism-based; conditions: in vivo, 100 µM
In short: (§1)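 Young greenhouse tomato plants were cut, and the stems were immersed in toxin solutions (MeOH stock diluted with water; 10^-3 to 10^-6 M). They were held 24 h at 22 °C under a 12-h photoperiod, then moved to distilled water for 48 h more, and symptoms were scored visually.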

[2] = tested on: Fusarium acuminatum; experiment: Antifungal activity against Fusarium acuminatum ITEM 795 at 15 ug/disk by paper disk method; format: functional; conditions: read-out: IZ
In short: (§2)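 Agar diffusion: a 0.7% water-agar overlay carrying 10^4 conidia/mL (or yeast cells) is poured on PDA. 6-mm cellulose disks loaded with methanolic compound at 5 or 15 µg/disk are air-dried and applied, with nystatin as comparator. Plates incubated 24-72 h at 25 °C; inhibition halo diameter read from three disks. Agar under each disk is subcultured on PDA to score fungicidal/fungistatic effect. Experiment run twice and averaged.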

[3] = tested on: Fusarium oxysporum; experiment: Antifungal activity against Fusarium oxysporum ITEM 149 at 15 ug/disk by paper disk method; format: functional; conditions: read-out: IZ; in short: as §2
[4] = tested on: Wickerhamomyces anomalus; experiment: Antifungal activity against Pichia anomala ITEM 1625 at 15 ug/disk by paper disk method; format: functional; conditions: Hansenula anomala; read-out: IZ
In short: (§3)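 Agar overlay disk diffusion on plant-derived filamentous fungi and yeasts: 0.7% water-agar seeded with 10^4 conidia/mL or a yeast cell suspension, poured over PDA. 6-mm cellulose disks were loaded from methanolic solutions and air-dried, with nystatin as comparator. Plates ran 24-72 h at 25 °C; inhibition halo was measured over three disks. Agar beneath disks was subcultured on PDA to separate fungicidal from fungistatic, scored in four classes; run twice, averaged.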

[5] = tested on: Cladosporium cladosporioides; experiment: Antifungal activity against Cladosporium cladosporioides ITEM 2079 at 15 ug/disk by paper disk method; format: functional; conditions: read-out: IZ; in short: as §2
[6] = tested on: Alternaria alternata; experiment: Antifungal activity against Alternaria alternata ITEM 750 at 15 ug/disk by paper disk method; format: functional; conditions: read-out: IZ; in short: as §2
[7] = tested on: Cryptococcus neoformans; experiment: Antifungal activity against Cryptococcus neoformans 13 after 24 hrs by broth micromethod assay; format: functional
In short: (§4)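 Broth microdilution in YNB with 0.5% glucose, phosphate buffer pH 7, using ten 2-fold dilutions (50-0.097 µg/mL). Inoculum from 24-48 h Sabouraud agar cultures, final 5 × 10^2 cells for C. albicans and C. kefyr, 5 × 10^3 cells/conidia for C. glabrata, Cryptococcus neoformans and Aspergillus. Incubated at 35 °C up to 72 h, read every 24 h. MIC is the complete absence of growth versus medium controls.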

[8] = tested on: Botrytis cinerea; experiment: Antifungal activity against Botrytis cinerea ITEM 966 at 15 ug/disk by paper disk method; format: functional; conditions: read-out: IZ; in short: as §2
[9] = tested on: Kluyveromyces lactis; experiment: Antifungal activity against Kluyveromyces lactis ITEM 1656 at 15 ug/disk by paper disk method; format: functional; conditions: read-out: IZ; in short: as §3
[10] = tested on: Meyerozyma guilliermondii; experiment: Antifungal activity against Pichia guilliermondii ITEM 1644 at 15 ug/disk by paper disk method; format: functional; conditions: read-out: IZ; in short: as §3
[11] = tested on: Penicillium verrucosum; experiment: Antifungal activity against Penicillium verrucosum ITEM 439 at 15 ug/disk by paper disk method; format: functional; conditions: read-out: IZ; in short: as §3
[12] = tested on: Aspergillus fumigatus; experiment: Antifungal activity against Aspergillus fumigatus 1 after 48 hrs by broth micromethod assay; format: functional; in short: as §4
[13] = tested on: Solanum lycopersicum; experiment: Phytotoxicity in tomato stem assessed as chlorosis in the leaf at 10^-3 M by tomato cutting assay; format: organism-based; conditions: in vivo, 1000 µM; in short: as §1
[14] = tested on: Meyerozyma guilliermondii; experiment: Antifungal activity against Candida guilliermondii ITEM 1638 at 15 ug/disk by paper disk method; format: functional; conditions: read-out: IZ; in short: as §2
[15] = tested on: Cryptococcus neoformans; experiment: Antifungal activity against Cryptococcus neoformans 14 after 72 hrs by broth micromethod assay; format: functional; in short: as §4
[16] = tested on: Alternaria alternata; experiment: Antifungal activity against Alternaria alternata ITEM 526 at 15 ug/disk by paper disk method; format: functional; conditions: read-out: IZ; in short: as §2
[17] = tested on: Candida maltosa; experiment: Antifungal activity against Candida maltosa ITEM 1639 at 15 ug/disk by paper disk method; format: functional; conditions: read-out: IZ; in short: as §2
[18] = tested on: Nakaseomyces glabratus; experiment: Antifungal activity against Candida glabrata at 50 ug/disk by paper disk method; format: functional, organism-based
[19] = tested on: Ascochyta rabiei; experiment: Antifungal activity against Ascochyta rabiei ITEM 1067 at 15 ug/disk by paper disk method; format: functional; conditions: read-out: IZ; in short: as §2
[20] = tested on: Aspergillus niger; experiment: Antifungal activity against Aspergillus niger 2 after 48 hrs by broth micromethod assay; format: functional; in short: as §4
[21] = tested on: Kluyveromyces marxianus; experiment: Antifungal activity against Kluyveromyces fragilis ITEM 1657 at 15 ug/disk by paper disk method; format: functional; conditions: read-out: IZ; in short: as §3
[22] = tested on: Fusarium verticillioides; experiment: Antifungal activity against Fusarium moniliforme ITEM 1497 at 15 ug/disk by paper disk method; format: functional; conditions: read-out: IZ; in short: as §2
[23] = (§5) Toxicity against Artemia salina larvae; format: organism-based; conditions: in vivo
In short: (§6)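 Quadruplicate wells; mortality counted after 24 and 36 h at 27 °C. LC50 from probit analysis of dose-mortality data from six independent experiments.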

[24] = tested on: Starmera dryadoides; experiment: Antifungal activity against Pichia dryadoides ITEM 1663 at 15 ug/disk by paper disk method; format: functional; conditions: Liangdongia dryadoides; read-out: IZ; in short: as §3
[25] = tested on: Cryptococcus neoformans; experiment: Antifungal activity against Cryptococcus neoformans at 50 ug/disk paper disk method; format: functional, organism-based
[26] = tested on: Cicer arietinum; experiment: Phytotoxicity against chickpea cells at 10^-5 M; format: organism-based; conditions: 10 µM
In short: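 Cells came from 2-week-old chickpea leaves by enzyme digestion, washed in holding buffer at pH 5.55, and mixed 1:1 with compound (final 10^-5 to 10^-3 M in 1% MeOH). They were held 3 h at 25 °C in the dark, then stained with fluorescein diacetate. Viability was scored on 30 cells by fluorescence microscopy. Fusaric acid served as positive control; repeated twice.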

[27] = tested on: Fusarium oxysporum f. sp. lycopersici; experiment: Antifungal activity against Fusarium oxysporum f. sp. lycopersici ITEM 1462 at 15 ug/disk by paper disk method; format: functional; conditions: read-out: IZ; in short: as §2
[28] = tested on: Solanum lycopersicum; experiment: Phytotoxicity in tomato leaf assessed as necrosis in the leaf at 10^-3 M by leaf puncture assay; format: organism-based; conditions: in vivo, 1000 µM
In short: (§7)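 Tomato and chickpea leaves were punctured and treated with toxin dissolved in MeOH and diluted with water (final 4% MeOH), tested from 10^-2 to 10^-7 M. Chlorosis and necrosis were recorded visually as spot symptoms.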

[29] = tested on: Penicillium verrucosum; experiment: Antifungal activity against Penicillium verrucosum ITEM 439 at 5 ug/disk by paper disk method; format: functional, organism-based; in short: as §3
[30] = tested on: Nakaseomyces glabratus; experiment: Antifungal activity against Candida glabrata 12 after 48 hrs by broth micromethod assay; format: functional; in short: as §4
[31] = tested on: Solanum lycopersicum; experiment: Phytotoxicity in tomato leaf assessed as necrosis in the leaf at 10^-2 M by leaf puncture assay; format: organism-based; conditions: in vivo; in short: as §7
[32] = tested on: Kluyveromyces marxianus; experiment: Antifungal activity against Candida kefyr Y0601 after 72 hrs by broth micromethod assay; format: functional; in short: as §4
[33] = tested on: Botrytis cinerea; experiment: Antifungal activity against Botrytis cinerea ITEM 966 at 5 ug/disk by paper disk method; format: functional, organism-based; in short: as §2
[34] = tested on: Artemia salina; experiment: as §5; format: organism-based; conditions: in vivo; in short: as §6
[35] = tested on: Kluyveromyces marxianus; experiment: Antifungal activity against Candida kefyr at 50 ug/disk by paper disk method; format: functional, organism-based
[36] = tested on: Kluyveromyces marxianus; experiment: Antifungal activity against Candida kefyr Y0601 after 48 hrs by broth micromethod assay; format: functional; in short: as §4

SMILES	Activity [1]	zone of inhibition at 15 µg/disc [2] [mm]	zone of inhibition at 15 µg/disc [3] [mm]	zone of inhibition at 15 µg/disc [4] [mm]	zone of inhibition at 15 µg/disc [5] [mm]	zone of inhibition at 15 µg/disc [6] [mm]	Activity [7] [µg/mL]	zone of inhibition at 15 µg/disc [8] [mm]	zone of inhibition at 15 µg/disc [9] [mm]	zone of inhibition at 15 µg/disc [10] [mm]	zone of inhibition at 15 µg/disc [11] [mm]	Activity [12] [µg/mL]	Activity [13]	zone of inhibition at 15 µg/disc [14] [mm]	Activity [15] [µg/mL]	zone of inhibition at 15 µg/disc [16] [mm]	zone of inhibition at 15 µg/disc [17] [mm]	Activity [18]	zone of inhibition at 15 µg/disc [19] [mm]	Activity [20] [µg/mL]	other results
CCCCCCC(C)C/C(C)=C\C(C)/C=C(C)/C=C/C(O)C(C)(C)c1cc(O)c([C@@H]2O[C@@H](CO)C[C@@H](O)[C@@H]2O)c(=O)o1 (some centres not stated) [DEXOYFUSAPYRONE]	Active	0	4	0	16.2	10.5	6.25	13.5	0	0	11	3.12	Not Active	0	3.12	11.7	0	inactive	12	1.56	zone of inhibition at 15 µg/disc [21]: 0 mm; zone of inhibition at 15 µg/disc [22]: 0 mm; LC50 [23]: 37.1 µM; zone of inhibition at 15 µg/disc [24]: 0 mm; Activity [25]: Active; Activity [26]: Active; zone of inhibition at 15 µg/disc [27]: 4 mm
CCCCCCC(C)C/C(C)=C\C(/C=C(C)/C=C/C(O)C(C)(C)c1cc(O)c([C@@H]2O[C@@H](CO)C[C@@H](O)[C@@H]2O)c(=O)o1)CO (some centres not stated) [FUSAPYRONE]	Active	17.8	27.7	0	28.7	18.7	6.25	29.3	0	0	29.7	1.56	Not Active	0	3.12	20.3	0	inactive	35.8	1.56	Activity [28]: Active; Activity [29]: inactive; Activity [30]: >50 µg/mL; Activity [31]: Active; zone of inhibition at 15 µg/disc [21]: 0 mm; Activity [32]: 3.12 µg/mL; Activity [33]: inactive; zone of inhibition at 15 µg/disc [22]: 20.1 mm; Activity [34]: Not Active; zone of inhibition at 15 µg/disc [24]: 0 mm; Activity [25]: Active; Activity [35]: Active; Activity [26]: Active; zone of inhibition at 15 µg/disc [27]: 30 mm; Activity [36]: 1.56 µg/mL
